According to publication PMC4631057 (ACS chemical biology, 2015):

Experiments:
[1] = tested on: cleaved PARP, cleaved caspase-3, LC3 conversion; experiment: Western blot of apoptosis and autophagy markers in HCT-116; assay type: cell-based, human; details: 75 μM, 48 h
Procedure, shortened: (§1)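 HCT-116 cells were grown in DMEM with 10% FBS and 1% antibiotics at 37 °C in humidified 5% CO2. They were treated with test compound or DMSO at the indicated doses for 48 h. Protein levels were then measured by Western blot, with α-tubulin as loading control.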

HuR-bound XIAP mRNA = HuR-bound XIAP mRNA (Homo sapiens, UniProt Q15717); experiment: RNP IP, HuR-bound XIAP mRNA in HCT-116 cell lysate; assay type: cell-based; details: at indicated doses, compared to DMSO
HuR-bound XIAP mRNA, sequence (Q15717 2-326 limits assumed): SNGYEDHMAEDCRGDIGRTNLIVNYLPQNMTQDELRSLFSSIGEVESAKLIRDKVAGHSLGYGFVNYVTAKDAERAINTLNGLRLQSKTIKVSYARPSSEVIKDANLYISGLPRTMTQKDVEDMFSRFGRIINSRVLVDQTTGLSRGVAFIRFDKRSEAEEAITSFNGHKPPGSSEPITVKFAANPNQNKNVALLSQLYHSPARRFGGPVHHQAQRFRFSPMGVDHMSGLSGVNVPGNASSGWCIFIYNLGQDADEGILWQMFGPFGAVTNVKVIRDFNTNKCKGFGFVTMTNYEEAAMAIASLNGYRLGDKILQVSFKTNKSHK
Procedure, shortened: (§2)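 HCT-116 lysate, prepared with a protein G immunoprecipitation kit, incubated 30 min with test compound or DMSO. HuR antibody, or mouse IgG as negative control, was then added for 60 min. Complexes were collected on protein G agarose, RNA isolated, and bound transcripts quantified by qRT-PCR. Mean ± SD of two independent experiments.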

Wnt signaling pathway = experiment: Wnt responsive 7xTcf promoter/luciferase reporter assay in HCT-116; assay type: cell-based, human; details: 20 μM, 24 h, 20 mM LiCl stimulation, compared to DMSO control
Procedure, shortened: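 HCT-116 cells were infected with the 7TFP lentiviral vector to stably express the 7xTcf promoter/luciferase construct. Cells were plated and allowed to attach overnight. They were then stimulated with 20 mM LiCl and treated with 20 μM test compound or DMSO for 24 h. Cells were lysed in reporter lysis buffer and luciferase was assayed. Activity was normalized to total protein. Values are mean ± SD of three independent experiments, compared with DMSO by one-way ANOVA.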

HuR bound Msi1 mRNA = HuR bound Msi1 mRNA (Homo sapiens, UniProt Q15717); experiment: RNP IP, HuR-bound Msi1 mRNA in HCT-116 cell lysate; assay type: cell-based; details: 50 μM, compared to DMSO control
HuR bound Msi1 mRNA, sequence (Q15717 2-326 limits assumed): as above
Procedure, shortened: as §2

[2] = tested on: Bcl-2, Msi1, and XIAP mRNAs; experiment: mRNA stability after actinomycin D in HCT-116; assay type: cell-based, human; details: 20 μM, 5 μg/mL actinomycin D, compared to DMSO control
Procedure, shortened: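 HCT-116 cells, cultured in DMEM with 10% FBS at 37 °C and 5% CO2, were exposed to 5 μg/mL actinomycin D together with 20 μM test compound or DMSO. Half-lives of Bcl-2, Msi1 and XIAP mRNAs were determined. Data are representative of two independent experiments.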

[3] = tested on: protein levels of Bcl-2, Msi1, and XIAP; experiment: Western blot of HuR target protein levels in HCT-116; assay type: cell-based, human; details: indicated doses, 48 h
Procedure, shortened: as §1

ARE^Msi1–FITC = experiment: FP titration of Bcl-xL with Msi1-FITC; assay type: binding; details: highest concentration tested 1000 nM; 2 nM Msi1-FITC
HuR full-length [4] = biological target: T1, HuR full-length (human, UniProt Q15717 1-326); experiment: fluorescence polarization
T1 sequence (Q15717 whole entry): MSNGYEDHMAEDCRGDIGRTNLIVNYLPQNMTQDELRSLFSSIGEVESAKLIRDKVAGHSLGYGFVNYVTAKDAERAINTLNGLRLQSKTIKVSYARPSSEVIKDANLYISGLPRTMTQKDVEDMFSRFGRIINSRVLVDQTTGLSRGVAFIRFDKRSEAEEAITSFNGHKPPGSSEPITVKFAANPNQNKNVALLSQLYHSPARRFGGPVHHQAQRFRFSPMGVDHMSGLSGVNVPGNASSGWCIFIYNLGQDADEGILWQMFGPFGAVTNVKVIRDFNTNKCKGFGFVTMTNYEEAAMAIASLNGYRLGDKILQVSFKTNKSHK

HuR full-length [5] = biological target: T1, HuR full-length; experiment: competition
HuR RRM1/2 = HuR RRM1/2 (UniProt Q15717 20-186); experiment: AlphaLISA
HuR RRM1/2, sequence (Q15717 20-186): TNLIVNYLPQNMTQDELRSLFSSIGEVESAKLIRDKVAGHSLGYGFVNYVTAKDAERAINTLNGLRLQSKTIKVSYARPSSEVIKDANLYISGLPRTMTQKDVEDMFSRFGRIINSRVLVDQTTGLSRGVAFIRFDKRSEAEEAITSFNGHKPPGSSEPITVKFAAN

HuR full-length [6] = biological target: T1, HuR full-length; experiment: fluorescence polarization; remark: listed apart in the source
HuR full-length [7] = biological target: T1, HuR full-length; experiment: fluorescence polarization; remark: listed apart in the source

## CCN(CC)C(=O)CC(c1cc(OC)c(OC)c(OC)c1)c1c(OC)cc(OC)c2c(-c3ccccc3)cc(=O)oc12 (stereo not drawn) [CMLD-1]
[1]
  LC3-I conversion to LC3-II: detected
  PARP cleavage: obvious PARP cleavage
  caspase-3 cleavage: subtle caspase-3 cleavage
HuR-bound XIAP mRNA
  effect on HuR-bound XIAP mRNA (RNP IP): potently inhibited
Wnt signaling pathway
  effect on Wnt signaling (luciferase reporter): significantly impacted
HuR bound Msi1 mRNA
  effect on HuR bound Msi1 mRNA (RNP IP): significantly blocked
[2]
  effect on half-lives of Bcl-2, Msi1 and XIAP mRNAs: shortened the half-lives
[3]
  effect on protein levels of Bcl-2, Msi1, and XIAP: decreased

## Bcl-xL: non-RNA binding protein used as specificity control
ARE^Msi1–FITC
  binding to ARE^Msi1–FITC (in words): no binding

B1: XIAP-FITC (AREXIAP) (ssRNA)
RNA: UAGUUAUUUUUAUGUC
HuR full-length [4]
  binding result: binds

B2: Bcl-2-FITC (AREBcl-2) (ssRNA)
RNA: AAAAGAUUUAUUUAUU
HuR full-length [4]
  binding result: binds

B3: Msi1 RNA unlabeled (ssRNA)
RNA: GCUUUUAUUUAUUUUG
HuR full-length [5]
  IC50: 17.9 nM

B4: Msi1 RNA biotinylated (ssRNA)
RNA: GCUUUUAUUUAUUUUG
HuR RRM1/2
  Kd: 75 nM

B5: Msi1-FITC (AREMsi1) (ssRNA)
RNA: GCUUUUAUUUAUUUUG
HuR full-length [6]
  Kd: ~3 nM

B6: APC-FITC (ssRNA)
RNA: UAUUUGAUAGUACACU
HuR full-length [7]
  binding signal: 20 fold lower affinity than Msi1
